In assay [1] the test system is Rattus norvegicus. Put plainly: Sodium ion output (collected per 4 h) in Saline -Loaded Rats at 0.1 mg /kg intravenous dose. Type of assay: functional. The essentials: (§1)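 Sprague-Dawley rats (250-350 g), 2 h equilibration, then tail-vein dosing (vehicle 50% saline/40% PEG/10% ethanol, 1.0 mL/kg). This was followed at once by 40 mL/kg saline po. Urine collected 4 h in metabolic cages, volume by weight, Na⁺/K⁺ by flame photometry. n = 6-7 per dose, mean ± SEM, 1-way ANOVA with Bonferroni test versus vehicle.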

For assay [2], the target named is T1, Adenosine receptor A1 (Homo sapiens, UniProt P30542).
T1 sequence (P30542 whole entry): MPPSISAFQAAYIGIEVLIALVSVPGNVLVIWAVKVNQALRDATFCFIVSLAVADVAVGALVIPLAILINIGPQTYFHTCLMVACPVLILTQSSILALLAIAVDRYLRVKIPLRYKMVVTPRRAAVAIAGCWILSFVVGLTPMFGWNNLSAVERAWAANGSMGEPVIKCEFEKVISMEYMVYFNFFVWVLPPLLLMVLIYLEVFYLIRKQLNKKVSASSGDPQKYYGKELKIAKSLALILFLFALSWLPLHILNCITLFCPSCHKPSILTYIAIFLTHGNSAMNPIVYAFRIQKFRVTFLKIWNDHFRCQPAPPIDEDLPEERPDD
Put plainly: Inhibition of binding to membranes from HEK293 cells expressing human Adenosine A1 receptor. The format is cell membranes.

In assay [3] the target is T2, Adenosine receptor A1 (Rattus norvegicus, UniProt P25099).
T2 sequence (P25099 whole entry): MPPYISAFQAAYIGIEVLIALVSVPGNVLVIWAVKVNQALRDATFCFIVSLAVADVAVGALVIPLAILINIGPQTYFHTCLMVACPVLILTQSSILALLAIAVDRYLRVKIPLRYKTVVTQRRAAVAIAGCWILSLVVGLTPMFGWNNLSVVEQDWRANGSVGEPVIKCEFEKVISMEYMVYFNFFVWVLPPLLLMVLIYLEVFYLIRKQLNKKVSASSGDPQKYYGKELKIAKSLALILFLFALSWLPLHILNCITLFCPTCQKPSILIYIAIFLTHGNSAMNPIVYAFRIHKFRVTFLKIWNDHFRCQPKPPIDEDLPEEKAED
Put plainly: Binding affinity for Adenosine A1 receptor of rat forebrain.

Assay [4] deals with Rattus norvegicus. Put plainly: Sodium ion output (collected per 4 h) in Saline -Loaded Rats at 0.01 mg /kg intravenous dose. Type of assay: functional. The essentials: as §1
Assay [5] concerns Rattus norvegicus. Put plainly: Potassium ion output (collected per 4 h) in Saline -Loaded Rats at 1.0 mg /kg intravenous dose. The format is functional. The essentials:
as §1

Another assay deals with Adenosine A2 receptor (Rattus norvegicus, UniProt P29276+P30543). Put plainly: Binding affinity for Adenosine A2 receptor from rat striatal membranes.
Assay [6] deals with Rattus norvegicus. The experiment in a line: Potassium ion output (collected per 4 h) in Saline -Loaded Rats at 0.1 mg /kg intravenous dose. Type of assay: functional. The essentials: as §1
For assay [7], the system named is Rattus norvegicus. The experiment in a line: Urine output (collected per 4 h) in Saline -Loaded Rats at 0.01 mg /kg intravenous dose. Type of assay: functional. The method, boiled down:
as §1

The target in assay [8] is T3, Adenosine receptor A1 (Cavia porcellus, UniProt P47745).
T3 sequence (P47745 whole entry): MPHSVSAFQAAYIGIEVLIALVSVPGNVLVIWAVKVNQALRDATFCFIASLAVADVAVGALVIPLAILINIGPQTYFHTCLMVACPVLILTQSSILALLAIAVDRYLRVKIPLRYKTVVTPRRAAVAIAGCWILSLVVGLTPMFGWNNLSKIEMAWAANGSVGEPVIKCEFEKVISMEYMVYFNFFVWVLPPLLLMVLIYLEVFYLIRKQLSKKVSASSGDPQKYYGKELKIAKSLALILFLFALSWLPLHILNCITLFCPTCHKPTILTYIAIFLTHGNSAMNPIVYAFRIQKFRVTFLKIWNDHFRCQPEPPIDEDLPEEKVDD
The experiment in a line: Binding affinity for Adenosine A1 receptor from Guinea pig membranes.

Assay [9] concerns Rattus norvegicus. The experiment in a line: Sodium ion output (collected per 4 h) in Saline -Loaded Rats at 1.0 mg /kg intravenous dose. Type of assay: functional. The essentials:
as §1

For assay [10], the system named is Rattus norvegicus. The experiment in a line: Urine output (collected per 4 h) in Saline -Loaded Rats at 1.0 mg /kg intravenous dose. Type of assay: functional. The essentials: as §1
Assay [11] concerns Rattus norvegicus. The experiment in a line: Urine output (collected per 4 h) in Saline -Loaded Rats at 0.1 mg /kg intravenous dose. Type of assay: functional. The essentials:
as §1

The subject of assay [12] is Rattus norvegicus. Put plainly: Potassium ion output (collected per 4 h) in Saline -Loaded Rats at 0.01 mg /kg intravenous dose. The format is functional. The method, boiled down:
as §1

Usually Ki stands for the equilibrium dissociation constant of an inhibitor or competing ligand from its target. Low values mean a stronger hold on the target, high ones a looser hold on the target.

Each structure is given as a SMILES string.

Turning to `CCCn1c(=O)c2nc(C3CC4CC3C3OC43)[nH]c2n(CCC)c1=O` (stereo in doubt; 8), the values for the Na+ output in the assay on Rattus norvegicus [1], in the assay with Rattus norvegicus [4] and in the assay with Rattus norvegicus [9] were 4.56 mmol/kg, 3.8 mmol/kg and 5.99 mmol/kg, respectively. Besides, the Ki on Adenosine receptor A1 [2] turned out to be 0.8 nM; at Adenosine receptor A1 [3] it was 5.12 nM; at Adenosine A2 receptor, 551 nM; at Adenosine receptor A1 [8], 3.17 nM. For the same molecule, the results for the K+ output in the assay on Rattus norvegicus [5], in the assay on Rattus norvegicus [6] and with Rattus norvegicus [12] were 1.84 mmol/kg, 0.89 mmol/kg and 0.97 mmol/kg, respectively. The figures for the Urine output in the assay with Rattus norvegicus [7], in the assay with Rattus norvegicus [10] and in the assay on Rattus norvegicus [11] were 26.8 mL/kg, 44.1 mL/kg and 31.3 mL/kg, respectively.

For the molecule `CCCn1c(=O)c2nc(C34CC5CC(CC3C5)C4)[nH]c2n(CCC)c1=O` [ROLOFYLLINE], on Adenosine A2 receptor, the inhibitory constant (Ki) was 510 nM.

Consider `CCCn1c(=O)c2nc(C3CC4CC3C3OC43)[nH]c2n(CCC)c1=O` (stereo in doubt), for which the Na+ output worked out at 5.14 mmol/kg with Rattus norvegicus [1], 3.54 mmol/kg in the assay with Rattus norvegicus [4] and 6.54 mmol/kg with Rattus norvegicus [9]. The inhibition constant Ki amounted to 0.82 nM on Adenosine receptor A1 [2], 1.43 nM at Adenosine receptor A1 [3], 309 nM on Adenosine A2 receptor and 3.15 nM on Adenosine receptor A1 [8]. In addition, the K+ output with Rattus norvegicus [5] was found to be 1.42 mmol/kg; in the assay with Rattus norvegicus [6], 1.22 mmol/kg; in the assay on Rattus norvegicus [12], 1.1 mmol/kg. Moreover, the results for the Urine output in the assay on Rattus norvegicus [7], in the assay with Rattus norvegicus [10] and in the assay with Rattus norvegicus [11] were 23.2 mL/kg, 43.2 mL/kg and 33 mL/kg, respectively.

For `CCCn1c(=O)c2nc(C3CC4CC3C3OC43)[nH]c2n(CCC)c1=O` (stereo in doubt; 12), the Na+ output in the assay with Rattus norvegicus [1] came out at 5.29 mmol/kg; in the assay with Rattus norvegicus [4], 3.02 mmol/kg; in the assay on Rattus norvegicus [9] it was 5.86 mmol/kg. The inhibition constant (Ki) on Adenosine receptor A1 [2] stood at 0.45 nM; on Adenosine receptor A1 [3], 0.67 nM; at Adenosine A2 receptor, 1250 nM; at Adenosine receptor A1 [8], 1.43 nM. For the same molecule, the K+ output with Rattus norvegicus [5] worked out at 1.09 mmol/kg; in the assay on Rattus norvegicus [6], 1.34 mmol/kg; in the assay on Rattus norvegicus [12], 0.75 mmol/kg. The Urine output came to 21.7 mL/kg in the assay on Rattus norvegicus [7], 37.1 mL/kg with Rattus norvegicus [10] and 35.1 mL/kg in the assay with Rattus norvegicus [11].
